Consider 14 compounds from ChEMBL document CHEMBL2034980, “N⁴-Phenyl-substituted 2-acetylpyridine thiosemicarbazones: cytotoxicity against human tumor cells, structure-activity relationship studies and investigation on the mechanism of action” (Bioorg Med Chem, 2012).

Assay [1] can be described thus: (§1) Cytotoxicity against human U87 cells expressing wild-type p53 after 48 hrs by MTT assay. Conditions: U-87 MG. Type of assay: functional, cell-based, U-87MG ATCC. The procedure, abridged:
(§2)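 MTT assay. Cells were grown in DMEM with 10% FBS and penicillin/streptomycin at 37 °C under 5% CO2, seeded at 1–2×10^3 cells/well and treated 12 h later with 1×10^-12 to 1×10^-5 M ([…] from DMSO stock, final DMSO <0.5%) for 48 h. MTT was added at 0.5 mg mL⁻¹, formazan dissolved in DMSO and read at 570 nm. IC50 is the concentration giving 50% cytotoxicity. Quadruplicates, ≥3 independent experiments.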
In general terms: Tetrazolium dyes change colour on reduction, which living cells bring about.

Assay [2] relates to MCF7. The experiment in a line: Cytotoxicity against human MCF7 cells after 48 hrs by MTT assay. The assay is classed as functional, cell-based. Conditions: for IC50: MCF7, 48 h. In outline: as §2
Assay [3] has as its system T98G. Description: Cytotoxicity against human T98G cells expressing mutant p53 after 48 hrs by MTT assay. The assay is classed as functional, cell-based. The procedure, abridged:
as §2

Assay [4] deals with U-87MG ATCC. The experiment in a line: Induction of apoptosis in human U87 cells assessed as membrane blebbing at 1 uM after 48 hrs by DAPI staining. Type of assay: functional, cell-based.
Assay [5] deals with MCF7. Description: Induction of apoptosis in human MCF7 cells assessed as chromatin condensation at 1 uM after 48 hrs by DAPI staining. Type of assay: functional, cell-based. The procedure, abridged: (§3)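 Cells were treated at 1 μM for 48 h, washed in PBS and fixed in 70% methanol for 30 min at room temperature. They were stained with 0.4 μg mL⁻¹ DAPI for 1 h in the dark, and nuclear condensation and fragmentation were scored by fluorescence microscopy (385–410 nm).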

For assay [6], the system named is U-87MG ATCC. Described as §1. The assay is classed as functional, cell-based. The procedure, abridged:
as §2

In assay [7] the test system is MCF7. Description: Induction of apoptosis in human MCF7 cells assessed as cell shrinkage at 1 uM after 48 hrs by DAPI staining. The assay is classed as functional, cell-based.
The test system of assay [8] is T98G. Description: Induction of apoptosis in human T98G cells assessed as membrane blebbing at 1 uM after 48 hrs […]. Type of assay: functional, cell-based.
In assay [9] the test system is T98G. The experiment in a line: Induction of apoptosis in human T98G cells assessed as cell shrinkage at 1 uM after 48 hrs by DAPI staining. Type of assay: functional, cell-based.
Assay [10] relates to U-87MG ATCC. The experiment in a line: Induction of apoptosis in human U87 cells assessed as chromatin condensation at 1 uM after 48 hrs by DAPI staining. Type of assay: functional, cell-based. The procedure, abridged:
as §3

Assay [11] has as its system T98G. Description: Induction of apoptosis in human T98G cells assessed as chromatin condensation at 1 uM after 48 hrs by DAPI staining. The assay is classed as functional, cell-based. In outline:
as §3

Assay [12] relates to U-87MG ATCC. The experiment in a line: Induction of apoptosis in human U87 cells assessed as DNA fragmentation at 1 uM after 48 hrs by DAPI staining. Type of assay: functional, cell-based. The procedure, abridged:
as §3

Assay [13] deals with U-87MG ATCC. The experiment in a line: Induction of apoptosis in human U87 cells assessed as cell shrinkage at 1 uM after 48 hrs by DAPI staining. The assay is classed as functional, cell-based.
Assay [14] concerns T98G. Description: Induction of apoptosis in human T98G cells assessed as irregularities in cellular shape at 1 uM after 48 hrs by DAPI staining. Type of assay: functional, cell-based.
The subject of assay [15] is T98G. Description: Induction of apoptosis in human T98G cells assessed as chromatin condensation at 1 uM after 48 hrs by acridine orange/ethidium bromide staining-based microscopy. The assay is classed as functional, cell-based. The procedure, abridged:
(§4)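 After 48 h at 1 μM, cells were incubated for 15 min in serum-free medium containing 1 μg mL⁻¹ acridine orange and 1 μg mL⁻¹ ethidium bromide. The medium was removed and cells imaged by inverted fluorescence microscopy (530–650 nm). Green/orange nuclear patterns and acidic cytoplasmic vacuoles were scored.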

In assay [16] the test system is MCF7. The experiment in a line: Induction of apoptosis in human MCF7 cells assessed as chromatin condensation at 1 uM after 48 hrs by acridine orange/ethidium bromide staining-based microscopy. The assay is classed as functional, cell-based. The procedure, abridged:
as §4

In assay [17] the test system is U-87MG ATCC. The experiment in a line: Induction of apoptosis in human U87 cells assessed as appearance of autophagolysosomes at 1 uM after 48 hrs by acridine orange/ethidium bromide staining-based microscopy. Type of assay: functional, cell-based. In outline:
as §4

In assay [18] the test system is MCF7. Description: Induction of apoptosis in human MCF7 cells assessed as DNA fragmentation at 1 uM after 48 hrs by DAPI staining. The assay is classed as functional, cell-based. The procedure, abridged: as §3
Assay [19] concerns T98G. Description: Induction of apoptosis in human T98G cells assessed as appearance of autophagolysosomes at 1 uM after 48 hrs by acridine orange/ethidium bromide staining-based microscopy. Type of assay: functional, cell-based. The procedure, abridged:
as §4

Assay [20] in a line: Haemolytic activity in human RBC after 1 hr by photometry. The note with it: Erythrocyte. Type of assay: ADME, cell-based. The procedure, abridged:
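Human EDTA blood was spun at 700xg for 10 min and the erythrocytes washed three times in cold PBS pH 7.4, then resuspended in it. Cells were incubated with varying compound concentrations for 1 h at 37 °C with shaking. After centrifugation, released haemoglobin was read at 540 nm to give the IC50. Mean ± SD, n = 4.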

Assay [21] concerns T98G. Description: Induction of apoptosis in human T98G cells assessed as DNA fragmentation at 1 uM after 48 hrs by DAPI staining. The assay is classed as functional, cell-based. In outline: as §3
For assay [22], the system named is MCF7. The experiment in a line: Induction of apoptosis in human MCF7 cells assessed as appearance of autophagolysosomes at 1 uM after 48 hrs by acridine orange/ethidium bromide staining-based microscopy. The assay is classed as functional, cell-based. The procedure, abridged: as §4
Assay [23] has as its system MCF7. The experiment in a line: Induction of apoptosis in human MCF7 cells assessed as irregularities in cellular shape at 1 uM after 48 hrs by DAPI staining. The assay is classed as functional, cell-based.
In assay [24] the test system is U-87MG ATCC. Description: Induction of apoptosis in human U87 cells assessed as chromatin condensation at 1 uM after 48 hrs by acridine orange/ethidium bromide staining-based microscopy. The assay is classed as functional, cell-based. The procedure, abridged:
as §4

For assay [25], the system named is MCF7. The experiment in a line: Induction of apoptosis in human MCF7 cells assessed as membrane blebbing at 1 uM after 48 hrs by DAPI staining. The assay is classed as functional, cell-based.
The subject of assay [26] is U-87MG ATCC. Description: Induction of apoptosis in human U87 cells assessed as irregularities in cellular shape at 1 uM after 48 hrs by DAPI staining. The assay is classed as functional, cell-based.

The source made the active and inactive calls. The calls are words filed in the database; no cut-off is given here.

As for `C/C(=N/NC(=S)Nc1ccccc1)c1ccccn1`, the IC50 in [1] (read-out: pIC50 (converted)) was 1.4 nM; in the assay with MCF7 [2] (read-out: pIC50 (converted)) it was 0.18 nM; in the assay on T98G [3] (read-out: pIC50 (converted)), 6.81 nM.
For `C/C(=N/NC(=S)Nc1ccccc1F)c1ccccn1` the same measures were 5 nM, 0.39 nM and 3.1 nM.
`C/C(=N/NC(=S)Nc1cccc(F)c1)c1ccccn1`: the results for the IC50 (in assay [1] (read-out: pIC50 (converted)); in the assay with MCF7 [2] (read-out: pIC50 (converted)); in the assay on T98G [3] (read-out: pIC50 (converted))) were 18 nM, 8.99 nM and 12 nM, respectively.
The like results for `C/C(=N/NC(=S)Nc1ccc(F)cc1)c1ccccn1` were, in that order, 10 nM, 1.2 nM and 17 nM.
Consider `C/C(=N/NC(=S)Nc1ccc(Cl)cc1)c1ccccn1`, for which the IC50 in [1] (read-out: pIC50 (converted)) was 1.7 nM; with MCF7 [2] (read-out: pIC50 (converted)), 8.49 nM; in the assay with T98G [3] (read-out: pIC50 (converted)) it was 5.9 nM.
For `C/C(=N/NC(=S)Nc1ccccc1I)c1ccccn1` the same measures were 6.1 nM, 4.1 nM and 8.09 nM.
For `C/C(=N/NC(=S)Nc1cccc(I)c1)c1ccccn1` the same measures were 83.9 nM, 45 nM and 61 nM.
For `C/C(=N/NC(=S)Nc1ccc(I)cc1)c1ccccn1` the same measures were 59 nM, 6.61 nM and 64 nM.
As for `C/C(=N/NC(=S)Nc1ccccc1[N+](=O)[O-])c1ccccn1`, the IC50 in assay [1] (read-out: pIC50 (converted)) was 4.3 nM; in the assay on MCF7 [2] (read-out: pIC50 (converted)), 5.7 nM; in the assay on T98G [3] (read-out: pIC50 (converted)), 6.61 nM.
For `C/C(=N/NC(=S)Nc1cccc([N+](=O)[O-])c1)c1ccccn1` the same measures were 69 nM, 38 nM and 140 nM.
For `C/C(=N/NC(=S)Nc1ccc([N+](=O)[O-])cc1)c1ccccn1` the same measures were 160 nM, 52 nM and 140 nM.
The like results for `C/C(=N\NC(=S)Nc1ccccc1)c1ccccn1` were, in that order, 1.4 nM, 0.18 nM and 6.81 nM.
Regarding `CC(=NNC(=S)Nc1ccccc1)c1ccccn1` (mixture of isomers), the outcome in the assay on U-87MG ATCC [4], with MCF7 [5], in the assay on MCF7 [7], in the assay with T98G [8], in the assay with T98G [9] and in the assay with U-87MG ATCC [10] was Active. For the same compound, the outcome in the assay with T98G [11], in the assay on U-87MG ATCC [12], in the assay on U-87MG ATCC [13], in the assay on T98G [14], in the assay with T98G [15] and in the assay on MCF7 [16] was Active. In addition, the result with U-87MG ATCC [17], with MCF7 [18], in the assay on T98G [19], in the assay on T98G [21], in the assay on MCF7 [22] and in the assay with MCF7 [23] was Active. The result in the assay on U-87MG ATCC [24], with MCF7 [25] and in the assay on U-87MG ATCC [26] was Active. Further, the IC50 in [1] (read-out: IC50) is 1.4 nM; in the assay with MCF7 [2] (read-out: IC50), 0.18 nM; in assay [20] it was greater than 10000 nM; in the assay on T98G [3] (read-out: IC50), 6.8 nM. For the same compound, the Activity entry with U-87MG ATCC [6], with MCF7 [2] and in the assay on T98G [3] was “Dose-dependent effect” in each case.
On to `COc1cc([C@@H]2c3cc4c(cc3[C@@H](O[C@@H]3O[C@@H]5CO[C@@H](C)O[C@H]5[C@H](O)[C@H]3O)[C@H]3COC(=O)[C@H]23)OCO4)cc(OC)c1O` [ETOPOSIDE], for which the IC50 in assay [1] (read-out: IC50) stood at 620 nM; in the assay with MCF7 [2] (read-out: IC50) it was 480 nM; with T98G [3] (read-out: IC50), 460 nM.
